Only some compounds are listed: those with a hit (about 2.6% of all), similar ones and a draw of the others.
RAM inhibit – blocks the yeast RAM network; S. cerevisiae dse1pr::URA3 reporter, 5-FOA growth OD615, 2 d; analog-sensitive cbk1-as2 kinase mutant strain; inhibition, % at 50 µM; actives 1.8% (n = 190,000);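 active means inhibition above a set limit, 3 SD over mean compound inhibition, cut at about 8.4% in these data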;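 further: 0% = DMSO-only wells with no growth and 100% = 10 µM 1-NA-PP1 full growth; inhibition rescues growth on 5-FOA so higher OD means more RAM inhibition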
BB579 growth dn – chemicals that inhibit yeast BB579 growth in restrictive medium (lifespan-shortening candidates); inhibition, % at 10 µM; actives 0.51% (n = 140,000); S. cerevisiae BB579 growth, OD615, 48 h; AID 804;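 active means inhibition above a set limit, 3 SD over the mean compound inhibition, cut at about 44% in these data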
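Test system: Saccharomyces cerevisiae DeaD strain BB579, replicative lifespan model yeast | Buffer or medium: Restrictive CSMM-D medium | Doses: One dose, 10 µM compound with 0.25% DMSO | Incubation: 48 h exposure, 30 °C | Detection: Culture absorbance at 615 nm | Control set: Amphotericin B at 10 µg/mL as positive control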
Yeast lifespan up – yeast lifespan extension; actives 0.68% (n = 130,000); inhibition of the nicotinamide effect, % at 10 µM; S. cerevisiae growth with nicotinamide, OD615; deaD strain in restrictive glucose medium;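 active means inhibition above a set limit, placed 3 SD over the median of all compounds, cut at about 26% in these data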;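 further: 0% = nicotinamide-treated wells and 100% = cells grown without nicotinamide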
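Measured by: optical density (absorbance) at 615 nm; System: modified budding yeast, DeaD strain; Medium: restrictive CSMM-D dextrose medium; Timing: 4 h preincubation then 48 h treatment at 30 °C.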
RAM 5-FOA – restores 5-FOA growth of efflux-deficient yeast. shares compounds with RAM inhibit. S. cerevisiae efflux-deficient reporter strain, 5-FOA growth OD615, 2 days. max inhibition, %. 1,200 tested, under 10 active; call rule not given here;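 further: plate controls were vehicle for no effect and reference inhibitor for full effect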
* hit, by the source's call; nt = no result shown.

SMILES | RAM inhibit | BB579 growth dn | Yeast lifespan up | RAM 5-FOA
COC(=O)CC1Oc2ccccc2N(Cc2ccccc2)C1=O (stereo not drawn) | 1 | -20 | -14 | nt
O=C(OCc1ccccc1)c1cccc(-c2nnc(-c3ccccc3)o2)c1 | 12* | -22 | 1 | 2
Cc1ccccc1NC(=O)CCCSc1nc2ccccc2s1 | 18* | -22 | -2 | 2
CN(C)/N=C/c1ccc(P(c2ccc(/C=N/N(C)C)o2)c2ccc(/C=N/N(C)C)o2)o1 | 0 | nt | nt | nt
CCC1CCCCN1S(=O)(=O)c1ccc(S(=O)(=O)N(Cc2cccs2)C2CC2)cc1 (stereo not drawn) | 13* | -37 | 33* | 2
C/C(=N\NC(N)=S)C1(C)CCCCC1 | 2 | -4 | 1 | nt
O=[N+]([O-])c1cc(S(=O)(=O)N2CCCC2)ccc1O | 0 | -20 | 3 | nt
N=C1SCC(=O)N1c1ncc(Cc2cccc(Cl)c2)s1 | 2 | nt | nt | nt
CS(=O)(=O)Nc1ccc(C(=O)Nc2ccc(S(=O)(=O)N3CCCC3)cc2)cc1 | 3 | nt | nt | nt
Cn1cc([N+](=O)[O-])c(C(=O)N(Cc2ccccc2)Cc2ccccc2)n1 | 0 | -27 | -1 | nt
O=C(NCCSCc1ccccc1)c1ccc(C2SCC(=O)N2Cc2ccccc2)cc1 (stereo not drawn) | 12* | -25 | -9 | 3
CCCCN1CCc2[nH]c(=S)[nH]c(=O)c2C1 | 0 | -8 | 2 | nt
O=C(Nc1ccc(S(=O)(=O)Nc2ccccc2)cc1)c1ccc(CN2CCOCC2)cc1 | 1 | nt | nt | nt
C=CCn1c(-c2cccn(Cc3ccccc3)c2=O)n[nH]c1=S | -1 | -13 | -3 | nt
CCN(CC)S(=O)(=O)c1cc(NC(=O)C(=O)c2c(-c3ccccc3)cc3ccccn23)ccc1C | 8 | -60 | -5 | nt
CCOc1ccc(S(=O)(=O)NC(C)C)cc1C(N)=O | 4 | nt | nt | nt
O=C(NNC1=Nc2cccc3cccc1c23)c1ccc(Br)cc1 | 6 | nt | nt | nt
Cn1cc([C@@H]2C[C@H]3CN(C4CCCC4)C(=O)[C@]34CCCN24)c(-c2ccccc2)n1 | 1 | nt | nt | nt
Oc1ccccc1/C=N/n1cnnc1 | 0 | 7 | -13 | nt
O=C(CSc1ccc(Cl)cc1)Nc1ccccc1Oc1ccccc1 | 3 | -14 | 2 | nt
Cc1ccc(N(CCCCN2C(=O)c3ccccc3C2=O)C(=O)c2cccs2)cc1 | 12* | -55 | 1 | 3
N#C/C(=C\c1ccc(-c2ccc(S(=O)(=O)N3CCOCC3)cc2)o1)C(=O)NC1CC1 | 13* | -55 | 4 | 2
